From ChEMBL document CHEMBL1124859, “Nonsteroidal antiinflammatory drug hydroxamic acids. Dual inhibitors of both cyclooxygenase and 5-lipoxygenase” (J Med Chem, 1990) come the findings set out here.

For orientation: IC50 means the midpoint of a concentration-inhibition curve.

In assay [1] the target is T1, Polyunsaturated fatty acid 5-lipoxygenase (Rattus norvegicus, UniProt P12527).
T1 sequence (P12527 whole entry): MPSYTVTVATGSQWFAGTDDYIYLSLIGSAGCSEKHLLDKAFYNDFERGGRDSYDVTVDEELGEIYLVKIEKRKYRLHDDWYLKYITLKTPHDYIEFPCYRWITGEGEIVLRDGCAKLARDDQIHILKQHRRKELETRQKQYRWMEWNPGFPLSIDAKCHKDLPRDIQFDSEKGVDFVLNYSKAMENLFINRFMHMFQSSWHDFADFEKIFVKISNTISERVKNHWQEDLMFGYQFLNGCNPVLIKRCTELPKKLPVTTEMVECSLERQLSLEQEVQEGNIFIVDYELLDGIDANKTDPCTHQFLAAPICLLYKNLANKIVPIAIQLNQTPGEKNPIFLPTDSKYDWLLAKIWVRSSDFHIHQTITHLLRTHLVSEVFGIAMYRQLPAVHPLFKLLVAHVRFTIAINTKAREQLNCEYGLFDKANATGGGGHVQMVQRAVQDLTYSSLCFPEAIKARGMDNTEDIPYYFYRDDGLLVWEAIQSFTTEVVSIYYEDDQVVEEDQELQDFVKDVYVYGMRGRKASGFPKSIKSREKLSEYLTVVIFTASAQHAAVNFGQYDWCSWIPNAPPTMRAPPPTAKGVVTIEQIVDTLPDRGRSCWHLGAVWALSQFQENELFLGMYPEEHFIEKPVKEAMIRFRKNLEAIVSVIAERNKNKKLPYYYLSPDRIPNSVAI
Nature of the assay: Inhibition of 5-lipoxygenase in intact RBL-1 cell line. In kind it is cell-based. The essentials: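 RBL-1 cells at 2 × 10⁶ cells/mL were held in PBS with 1.0 mM Ca²⁺. They were incubated with or without inhibitor for 7 min at 37 °C, with 5 μM ionophore A-23187. LTB₄ was measured by radioimmunoassay. IC50 came from regression of percent inhibition against inhibitor concentration; otherwise percent inhibition at the highest concentration tested was given.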

The subject of assay [2] is Rattus norvegicus. Briefly: In vivo ulcerogenicity was determined after peroral administration in rat. The assay is classed as functional. The procedure, abridged: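 Rats were dosed orally. The ulcerogenic dose (UD50) was taken as the oral dose in mg/kg that produced ulcers in 50% of the rats tested.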
The subject of assay [3] is Rattus norvegicus. Briefly: In vivo percent inhibition of mycobacterium foot-pad edema (MFE) after peroral administration was determined. The assay is classed as functional. The procedure, abridged:
(§1)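 Compounds were given orally to rats at the stated doses in mg/kg. Groups held 7–14 animals each. Foot-pad edema was scored as percent inhibition against controls, or as the dose giving a set level of inhibition (ID25 or ID40).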

The species named for assay [4] is Rattus norvegicus. Nature of the assay: Relative binding affinity to 5-lipoxygenase and cyclooxygenase.
The subject of assay [5] is Rattus norvegicus. Briefly: In vivo ulcerogenicity was determined after peroral administration at a dose of 200 mg/kg in rat; No significant ulceration. In kind it is functional, organism-based. On the set-up: dose 200 mg/kg.
The test system of assay [6] is Rattus norvegicus. Briefly: In vivo percent inhibition of carrageenan foot-pad edema (CFE) after peroral administration was determined. The assay is classed as functional. The essentials: as §1
In general terms: The carrageenan paw model is a standard test of acute inflammation.

Regarding `COc1ccc2c(c1)c(CC(=O)O)c(C)n2C(=O)c1ccc(Cl)cc1` [INDOMETHACIN], in assay [1] (read-out: IC50), the IC50 was over 100 µM. Also, in the assay with Rattus norvegicus [2], the UD50 is 5.4 mg/kg. The compound also registered an ID40 in the assay on Rattus norvegicus [3] of 0.21 mg/kg.

The compound `COc1ccc2c(c1)c(CC(=O)NO)c(C)n2C(=O)c1ccc(Cl)cc1` [OXAMETACIN] came in with a UD50 in the assay with Rattus norvegicus [2] of 103 mg/kg. In the assay filed under Rattus norvegicus [4], the IC50 ratio is 6.8.

For `CONC(=O)CC1=C(C)/C(=C/c2ccc([S+](C)[O-])cc2)c2ccc(F)cc21` (centres undefined), in assay [1] (read-out: IC50), the IC50 is 26 µM.

As for `CC(C)Cc1ccc(C(C)C(=O)O)cc1` (centres undefined) [IBUPROFEN], in assay [1] (rbl-1), the IC50 entry was “No significant inhibition”.

As to `COc1ccc2c(c1)c(CC(=O)N(O)C(C)C)c(C)n2C(=O)c1ccc(Cl)cc1`, the ID40 in the assay on Rattus norvegicus [3] stood at 0.82 mg/kg. Also, in the assay with Rattus norvegicus [5], the UD50 result is “No significant inhibition”.

Compound `CONC(=O)c1ccccc1Nc1c(Cl)ccc(C)c1Cl` registered an ID40 in the assay on Rattus norvegicus [3] of 24 mg/kg. Also, in the assay with Rattus norvegicus [6], the ID25 was found to be 1.3 mg/kg. Further, in the assay on Rattus norvegicus [5], the UD50 result is “No significant inhibition”.

For `CC(C)Cc1ccc(C(C)C(=O)N(C)O)cc1` (centres undefined), the 50% inhibitory concentration (IC50) in assay [1] (read-out: IC50) was determined as 1.2 µM. Moreover, in the assay filed under Rattus norvegicus [4], the IC50 ratio was 0.06.

In the case of `CONC(=O)Cc1c(C)n(C(=O)c2ccc(Cl)cc2)c2ccc(OC)cc12`, in the assay on Rattus norvegicus [2], the UD50 is 42 mg/kg. In the assay listed under Rattus norvegicus [4], the IC50 ratio was over 120.

Take `Cc1ccc(Cl)c(Nc2ccccc2C(=O)NO)c1Cl`: the ID40 with Rattus norvegicus [3] worked out at 27 mg/kg. Further, the UD50 result in the assay with Rattus norvegicus [5] is “No significant inhibition”.

In the case of `CC1=C(CC(=O)O)c2cc(F)ccc2/C1=C\c1ccc([S+](C)[O-])cc1` (centres undefined), in assay [1] (read-out: IC50), the 50% inhibitory concentration (IC50) is over 100 µM.

Compound `Cc1ccc(Cl)c(Nc2ccccc2C(=O)N(C)O)c1Cl` showed an ID40 in the assay with Rattus norvegicus [3] of 2.5 mg/kg. Further, in the assay on Rattus norvegicus [6], the ID25 was 0.2 mg/kg. In addition, in the assay with Rattus norvegicus [5], the UD50 entry is “No significant inhibition”.

For `CC(C)Cc1ccc(C(C)C(=O)NO)cc1` (centres undefined) [IBUPROXAM], the half-maximal inhibitory concentration (IC50) in assay [1] (read-out: IC50) was 20 µM. Further, in the assay filed under Rattus norvegicus [4], the IC50 ratio was found to be 2.

Turning to `Cc1ccc(Cl)c(Nc2ccccc2C(=O)[O-])c1Cl.O.[Na+]` [MECLOFENAMATE SODIUM], in the assay with Rattus norvegicus [2], the UD50 was determined as 36 mg/kg. The compound also returned an ID40 in the assay with Rattus norvegicus [3] of 0.39 mg/kg. Besides, in the assay with Rattus norvegicus [6], the ID25 amounted to 8.2 mg/kg.

For the compound `CONC(=O)C(C)c1ccc(CC(C)C)cc1` (centres undefined), the half-inhibitory concentration (IC50) in assay [1] (read-out: IC50) is over 32 µM. Moreover, the IC50 ratio in the assay listed under Rattus norvegicus [4] is over 5.5.
